For data set [1], the target named is T1, Proteinase-activated receptor 1 (Homo sapiens, UniProt P25116).
T1 sequence (P25116 whole entry): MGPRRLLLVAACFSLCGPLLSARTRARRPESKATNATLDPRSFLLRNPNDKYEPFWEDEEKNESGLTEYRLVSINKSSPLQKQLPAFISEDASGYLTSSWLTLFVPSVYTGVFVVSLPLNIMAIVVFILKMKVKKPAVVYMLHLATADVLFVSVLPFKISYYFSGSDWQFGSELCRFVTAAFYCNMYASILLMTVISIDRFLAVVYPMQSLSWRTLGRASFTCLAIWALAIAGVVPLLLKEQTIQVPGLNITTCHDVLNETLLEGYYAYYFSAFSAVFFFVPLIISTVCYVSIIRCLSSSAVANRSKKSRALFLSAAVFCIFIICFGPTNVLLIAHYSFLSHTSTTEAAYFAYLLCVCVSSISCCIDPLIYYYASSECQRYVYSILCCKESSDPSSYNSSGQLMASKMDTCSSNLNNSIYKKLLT
As to the kind of experiment: Displacement of [3H]haTRAP from PAR1 in human platelet membranes after 60 mins by scintillation counting analysis. The data set is classed as cell membranes. In a few lines:
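Radioligand binding to PAR1 using a tritiated peptide ligand, phenylalanine-arginine-cyclohexylalanine-homoarginine-[³H]-tyrosine-NH₂, reported as IC50. Each value is the average of three measurements. Racemic mixtures were tested without separation. Vorapaxar, synthesized in-house, was included as the reference standard.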
(In general: Loss of bound radioactivity is the signal in a displacement assay; it reports binding, not function.)

Data set [2] can be described thus: Cytotoxicity against human HepG2 cells assessed as ATP contents at 30 uM after 24 hrs relative to control. Particulars: read-out: Activity. It is filed as cell-based. The essentials: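 HepG2 cells were exposed to compound at 30 μM. Cellular ATP content was measured 24 h after compound addition and expressed as % of vehicle-treated control.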
Data set [3] in a line: Metabolic stability in human liver microsomes assessed as time when 50% of compound remains. It is filed as ADME. Particulars: read-out: Time.
A short description of data set [4]: Metabolic stability in rat liver microsomes assessed as time when 50% of compound remains. The data set is classed as ADME. Particulars: read-out: Time.

Regarding `O=C(NC1C[C@@H]2CCCC[C@@H]2[C@H]1/C=C/c1ccc(-c2cccc(F)c2)cn1)C1CC1` (mixture of isomers), the IC50 (usually the concentration needed to halve the response being measured) in data set [1] amounted to 0.23 µM.

In turn, `CC(=O)OC1C[C@@H]2CCCC[C@@H]2[C@H]1/C=C/c1ccc(-c2cccc(F)c2)cn1` (mixture of isomers) had an IC50 in data set [1] of 0.067 µM.

In turn, `OC1C[C@@H]2CCCC[C@@H]2[C@H]1/C=C/c1ccc(-c2cccc(F)c2)cn1` (mixture of isomers) had a 50% inhibitory concentration (IC50) in data set [1] of 0.22 µM.

As for `COC(=O)NC1C[C@@H]2CCCC[C@@H]2[C@H]1/C=C/c1ccc(-c2cccc(F)c2)cn1` (mixture of isomers), the IC50 in data set [1] was 0.98 µM.

On to `CCOC(=O)N[C@@H]1CC[C@@H]2[C@@H](C1)C[C@H]1C(=O)O[C@H](C)[C@H]1[C@H]2/C=C/c1ccc(-c2cccc(F)c2)cn1` [VORAPAXAR], for which the viability at 24 h, 30 µM in data set [2] turned out to be 102%. For the same compound, in data set [1], the IC50 stood at 0.0011 µM. Moreover, the half-life in data set [3] came out at 83.2 min; in data set [4], 32.4 min.

In data set [1], `O=C(Nc1ccccc1)OC1C[C@@H]2CCCC[C@@H]2[C@H]1/C=C/c1ccc(-c2cccc(F)c2)cn1` (mixture of isomers) gave an IC50 of 0.36 µM.

Compound `NC1C[C@@H]2CCCC[C@@H]2[C@H]1/C=C/c1ccc(-c2cccc(F)c2)cn1` (mixture of isomers) returned an IC50 in data set [1] of 0.23 µM.

As to `CC(=O)NC1C[C@@H]2CCCC[C@@H]2[C@H]1/C=C/c1ccc(-c2cccc(F)c2)cn1` (mixture of isomers), the IC50 in data set [1] stood at 0.053 µM.

For `CC(=O)N(C)C1C[C@@H]2CCCC[C@@H]2[C@H]1/C=C/c1ccc(-c2cccc(F)c2)cn1` (mixture of isomers), the viability at 24 h, 30 µM in data set [2] amounted to 98%. In data set [1], this compound returned an IC50 of 0.0054 µM. In addition, the half-life in data set [3] turned out to be 5.6 min; in data set [4] it was 5.2 min.

In the case of `O=C1NCC2(C[C@@H]3CCCC[C@@H]3[C@H]2/C=C/c2ccc(-c3cccc(F)c3)cn2)O1` (mixture of isomers), in data set [2], the viability at 24 h, 30 µM amounted to 101%. This compound also displayed an IC50 in data set [1] of 0.0086 µM. The half-life amounted to 4.4 min in data set [3] and 6.7 min in data set [4].

For `CS(=O)(=O)OC1C[C@@H]2CCCC[C@@H]2[C@H]1/C=C/c1ccc(-c2cccc(F)c2)cn1` (mixture of isomers), the viability at 24 h, 30 µM in data set [2] was 94%. For the same compound, the IC50 in data set [1] was found to be 0.0064 µM. In addition, the figures for the half-life in data set [3] and in data set [4] were 3.5 min and 6.5 min, respectively.

For the compound `CC1(O)C[C@@H]2CCCC[C@@H]2[C@H]1/C=C/c1ccc(-c2cccc(F)c2)cn1` (mixture of isomers), the IC50 in data set [1] stood at 0.033 µM.

Turning to `CC(C)(C)OC(=O)NC1C[C@@H]2CCCC[C@@H]2[C@H]1/C=C/c1ccc(-c2cccc(F)c2)cn1` (mixture of isomers), the IC50 in data set [1] is 7.8 µM.

Regarding `Fc1cccc(-c2ccc(/C=C/[C@@H]3[C@H]4CCCC[C@H]4CC34OCCO4)nc2)c1` (racemic), in data set [2], the viability at 24 h, 30 µM came to 97%. Besides, the IC50 in data set [1] came out at 0.026 µM. Besides, the half-life was 4.5 min in data set [3] and 3.4 min in data set [4].

For `Fc1cccc(-c2ccc(/C=C/[C@H]3[C@H]4CCCC[C@H]4CC34OCCO4)nc2)c1` (racemic), in data set [1], the 50% inhibitory concentration (IC50) came out at 2.1 µM.

`CN(C1C[C@@H]2CCCC[C@@H]2[C@H]1/C=C/c1ccc(-c2cccc(F)c2)cn1)S(C)(=O)=O` (mixture of isomers): the viability at 24 h, 30 µM in data set [2] came out at 95%. In data set [1], this compound gave an IC50 of 0.0013 µM. In addition, the half-life was determined as 2.5 min in data set [3] and 2.2 min in data set [4].

In the case of `O=C1C[C@@H]2CCCC[C@@H]2[C@H]1/C=C/c1ccc(-c2cccc(F)c2)cn1` (racemic), the IC50 in data set [1] turned out to be 1.1 µM.

In turn, `CS(=O)(=O)NC1C[C@@H]2CCCC[C@@H]2[C@H]1/C=C/c1ccc(-c2cccc(F)c2)cn1` (mixture of isomers) yielded an IC50 in data set [1] of 0.05 µM. The half-life in data set [3] was found to be 273 min; in data set [4], 105 min.

For `COC1(C)C[C@@H]2CCCC[C@@H]2[C@H]1/C=C/c1ccc(-c2cccc(F)c2)cn1` (mixture of isomers), the IC50 in data set [1] is 0.043 µM.

In data set [1], `Fc1cccc(-c2ccc(/C=C/[C@H]3C(OCc4ccccc4)C[C@@H]4CCCC[C@@H]43)nc2)c1` (mixture of isomers) had an IC50 of 0.28 µM.

Turning to `COC1C[C@@H]2CCCC[C@@H]2[C@H]1/C=C/c1ccc(-c2cccc(F)c2)cn1` (mixture of isomers), the IC50 in data set [1] came to 0.067 µM.

`CN(C)C(=S)OC1C[C@@H]2CCCC[C@@H]2[C@H]1/C=C/c1ccc(-c2cccc(F)c2)cn1` (mixture of isomers) had an IC50 in data set [1] of 0.12 µM.

`CCOC(=O)NC1C[C@@H]2CCCC[C@@H]2[C@H]1/C=C/c1ccc(-c2cccc(F)c2)cn1` (mixture of isomers) gave an IC50 in data set [1] of 2 µM.

Take `CC1(OC(N)=O)C[C@@H]2CCCC[C@@H]2[C@H]1/C=C/c1ccc(-c2cccc(F)c2)cn1` (mixture of isomers): the viability at 24 h, 30 µM in data set [2] was found to be 99%. Also, the IC50 in data set [1] stood at 0.0027 µM. For the same compound, the results for the half-life in data set [3] and in data set [4] were 4.3 min and 5.8 min, respectively.

In data set [1], `Fc1cccc(-c2ccc(/C=C/[C@@H]3[C@H]4CCCC[C@@H]4CC34OCCO4)nc2)c1` (racemic) returned an IC50 of 0.47 µM.
